Drawing on ChEMBL document CHEMBL1132273, “Subtype-selective N-methyl-D-aspartate receptor antagonists: synthesis and biological evaluation of 1-(arylalkynyl)-4-benzylpiperidines” (J Med Chem, 1999), this text covers IC50 for 16 molecules.

Molecules are shown by their SMILES.

Format in all cases: functional, cell-based, Oocyte
The target of test [1] is T1, Glutamate NMDA receptor; Grin1/Grin2a (Rattus norvegicus, UniProt P35439+Q00959). Description: Antagonistic activity against rat NR1A/2A receptor, expressed in Xenopus oocytes. The essentials: (§1)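 Two-electrode voltage clamp at -70 mV in nominally Ca2+-free Ringer (NaCl 115, KCl 2, BaCl2 1.8, HEPES 5 mM, pH 7.4). Drugs are given by bath perfusion at 7–10 mL/min, with final DMSO 0.1–1%. Inhibition of NMDA responses is measured, and IC50 is fitted from partial 3–5 point concentration–inhibition curves with a free residual minimum. Mean ± SEM, n as reported.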
T1 sequence (Q00959 whole entry, other chains not shown, the tested form may be a part): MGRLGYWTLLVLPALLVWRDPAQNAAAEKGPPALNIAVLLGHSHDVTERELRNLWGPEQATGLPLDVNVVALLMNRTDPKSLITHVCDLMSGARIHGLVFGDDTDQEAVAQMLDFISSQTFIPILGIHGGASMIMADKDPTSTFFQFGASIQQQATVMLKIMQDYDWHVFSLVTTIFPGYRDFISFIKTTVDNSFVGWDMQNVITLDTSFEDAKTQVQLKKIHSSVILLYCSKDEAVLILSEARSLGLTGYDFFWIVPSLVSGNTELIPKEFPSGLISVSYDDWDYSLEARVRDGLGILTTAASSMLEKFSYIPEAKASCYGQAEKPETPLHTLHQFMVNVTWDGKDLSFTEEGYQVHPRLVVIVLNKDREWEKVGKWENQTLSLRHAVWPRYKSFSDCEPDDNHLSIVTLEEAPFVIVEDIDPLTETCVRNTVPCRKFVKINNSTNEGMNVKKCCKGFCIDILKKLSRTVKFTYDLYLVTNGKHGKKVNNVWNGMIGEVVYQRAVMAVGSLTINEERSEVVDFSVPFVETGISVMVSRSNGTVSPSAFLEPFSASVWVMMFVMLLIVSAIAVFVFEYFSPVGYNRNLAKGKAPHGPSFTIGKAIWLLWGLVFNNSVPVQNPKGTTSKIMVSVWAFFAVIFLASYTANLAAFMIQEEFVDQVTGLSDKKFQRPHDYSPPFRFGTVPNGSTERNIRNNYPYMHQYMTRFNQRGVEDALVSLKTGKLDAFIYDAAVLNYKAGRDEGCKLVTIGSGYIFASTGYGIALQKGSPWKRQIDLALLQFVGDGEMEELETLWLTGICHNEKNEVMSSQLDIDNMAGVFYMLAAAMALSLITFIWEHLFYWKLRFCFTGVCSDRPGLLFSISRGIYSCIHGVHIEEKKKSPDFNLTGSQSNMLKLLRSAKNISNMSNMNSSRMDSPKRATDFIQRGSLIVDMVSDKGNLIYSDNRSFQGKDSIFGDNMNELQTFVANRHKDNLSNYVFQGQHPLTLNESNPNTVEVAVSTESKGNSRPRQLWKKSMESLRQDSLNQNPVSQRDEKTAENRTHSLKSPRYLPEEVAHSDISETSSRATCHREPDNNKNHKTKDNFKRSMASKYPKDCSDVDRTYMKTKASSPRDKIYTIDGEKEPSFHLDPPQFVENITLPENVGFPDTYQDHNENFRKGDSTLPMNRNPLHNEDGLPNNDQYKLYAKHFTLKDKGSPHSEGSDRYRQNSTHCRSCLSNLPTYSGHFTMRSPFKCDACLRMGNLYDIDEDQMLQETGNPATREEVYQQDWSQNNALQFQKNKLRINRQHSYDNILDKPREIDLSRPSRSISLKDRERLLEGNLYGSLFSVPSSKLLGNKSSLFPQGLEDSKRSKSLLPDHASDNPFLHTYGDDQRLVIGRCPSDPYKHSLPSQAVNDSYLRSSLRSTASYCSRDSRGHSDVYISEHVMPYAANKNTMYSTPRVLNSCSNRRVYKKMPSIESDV

The target in test [2] is T2, Glutamate NMDA receptor; Grin1/Grin2c (Rattus norvegicus, UniProt P35439+Q00961). The test can be described thus: The compound was tested for antagonistic activity against rat NR1A/2C receptor expressed in Xenopus oocytes. The essentials:
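Drugs are given by bath perfusion at 7–10 mL/min, with final DMSO 0.1–1%. Inhibition of NMDA responses is measured, and IC50 is fitted from partial 3–5 point concentration–inhibition curves with a free residual minimum. Mean ± SEM, n as reported.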

Test [3] deals with T3, Glutamate NMDA receptor; Grin1/Grin2b (Rattus norvegicus, UniProt P35439+Q00960). The test can be described thus: Antagonistic activity against rat NR1A/2B receptor expressed in Xenopus oocytes. A digest of the protocol:
(§2)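 Cloned NR1A/2B receptors in oocytes, recorded by two-electrode voltage clamp at -70 mV in nominally Ca2+-free Ringer (pH 7.4). Drugs are bath perfused, with final DMSO 0.1–1%. IC50 for inhibition of NMDA responses is fitted from partial 3–5 point curves, with the residual fractional response ('min') fixed at 0.15. Mean ± SEM.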

In test [4] the target is T1, Glutamate NMDA receptor; Grin1/Grin2a. Description: Antagonistic activity against rat N-methyl-D-aspartate glutamate receptor 1/2A, expressed in Xenopus oocytes. The essentials:
as §1

Test [5] deals with T3, Glutamate NMDA receptor; Grin1/Grin2b. Description: Antagonistic activity against rat N-methyl-D-aspartate glutamate receptor 1/2B expressed in Xenopus oocytes. A digest of the protocol:
as §2

For test [6], the target named is T2, Glutamate NMDA receptor; Grin1/Grin2c. Description: Antagonistic activity against rat N-methyl-D-aspartate glutamate receptor 1/2C expressed in Xenopus oocytes. The essentials:
as §1

T2 sequence (Q00961 whole entry, other chains not shown, the tested form may be a part): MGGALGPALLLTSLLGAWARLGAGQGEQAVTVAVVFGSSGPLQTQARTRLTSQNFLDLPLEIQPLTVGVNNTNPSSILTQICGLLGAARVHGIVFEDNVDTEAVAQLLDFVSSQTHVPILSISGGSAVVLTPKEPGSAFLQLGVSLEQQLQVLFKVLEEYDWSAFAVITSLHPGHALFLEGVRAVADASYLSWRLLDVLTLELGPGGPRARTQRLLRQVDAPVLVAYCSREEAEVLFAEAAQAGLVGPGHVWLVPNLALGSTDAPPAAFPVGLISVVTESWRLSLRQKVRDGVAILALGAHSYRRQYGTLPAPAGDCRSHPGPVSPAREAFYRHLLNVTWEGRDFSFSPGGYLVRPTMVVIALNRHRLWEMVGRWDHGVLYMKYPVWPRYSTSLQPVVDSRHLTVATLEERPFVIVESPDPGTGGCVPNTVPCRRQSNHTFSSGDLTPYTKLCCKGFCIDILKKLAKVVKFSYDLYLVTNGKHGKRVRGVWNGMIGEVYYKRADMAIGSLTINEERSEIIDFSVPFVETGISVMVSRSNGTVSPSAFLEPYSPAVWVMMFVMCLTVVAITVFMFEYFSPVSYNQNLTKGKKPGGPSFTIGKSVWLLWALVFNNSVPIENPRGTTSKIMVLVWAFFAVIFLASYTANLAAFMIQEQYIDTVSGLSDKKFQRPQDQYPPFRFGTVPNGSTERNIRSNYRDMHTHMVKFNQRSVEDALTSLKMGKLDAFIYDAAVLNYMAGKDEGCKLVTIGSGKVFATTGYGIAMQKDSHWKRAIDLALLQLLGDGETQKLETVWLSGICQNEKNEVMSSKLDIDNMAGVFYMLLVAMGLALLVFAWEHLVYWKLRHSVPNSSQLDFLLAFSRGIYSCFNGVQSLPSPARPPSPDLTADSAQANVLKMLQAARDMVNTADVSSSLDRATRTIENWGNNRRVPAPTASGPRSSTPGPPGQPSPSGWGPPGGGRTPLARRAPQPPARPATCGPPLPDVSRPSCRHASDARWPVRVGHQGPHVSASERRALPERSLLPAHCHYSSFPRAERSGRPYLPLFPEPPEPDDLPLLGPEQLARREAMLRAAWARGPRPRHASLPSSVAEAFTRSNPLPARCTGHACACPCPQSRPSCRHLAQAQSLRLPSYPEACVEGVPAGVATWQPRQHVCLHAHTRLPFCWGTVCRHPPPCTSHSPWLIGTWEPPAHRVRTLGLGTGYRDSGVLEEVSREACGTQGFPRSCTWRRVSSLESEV
T3 sequence (Q00960 whole entry, other chains not shown, the tested form may be a part): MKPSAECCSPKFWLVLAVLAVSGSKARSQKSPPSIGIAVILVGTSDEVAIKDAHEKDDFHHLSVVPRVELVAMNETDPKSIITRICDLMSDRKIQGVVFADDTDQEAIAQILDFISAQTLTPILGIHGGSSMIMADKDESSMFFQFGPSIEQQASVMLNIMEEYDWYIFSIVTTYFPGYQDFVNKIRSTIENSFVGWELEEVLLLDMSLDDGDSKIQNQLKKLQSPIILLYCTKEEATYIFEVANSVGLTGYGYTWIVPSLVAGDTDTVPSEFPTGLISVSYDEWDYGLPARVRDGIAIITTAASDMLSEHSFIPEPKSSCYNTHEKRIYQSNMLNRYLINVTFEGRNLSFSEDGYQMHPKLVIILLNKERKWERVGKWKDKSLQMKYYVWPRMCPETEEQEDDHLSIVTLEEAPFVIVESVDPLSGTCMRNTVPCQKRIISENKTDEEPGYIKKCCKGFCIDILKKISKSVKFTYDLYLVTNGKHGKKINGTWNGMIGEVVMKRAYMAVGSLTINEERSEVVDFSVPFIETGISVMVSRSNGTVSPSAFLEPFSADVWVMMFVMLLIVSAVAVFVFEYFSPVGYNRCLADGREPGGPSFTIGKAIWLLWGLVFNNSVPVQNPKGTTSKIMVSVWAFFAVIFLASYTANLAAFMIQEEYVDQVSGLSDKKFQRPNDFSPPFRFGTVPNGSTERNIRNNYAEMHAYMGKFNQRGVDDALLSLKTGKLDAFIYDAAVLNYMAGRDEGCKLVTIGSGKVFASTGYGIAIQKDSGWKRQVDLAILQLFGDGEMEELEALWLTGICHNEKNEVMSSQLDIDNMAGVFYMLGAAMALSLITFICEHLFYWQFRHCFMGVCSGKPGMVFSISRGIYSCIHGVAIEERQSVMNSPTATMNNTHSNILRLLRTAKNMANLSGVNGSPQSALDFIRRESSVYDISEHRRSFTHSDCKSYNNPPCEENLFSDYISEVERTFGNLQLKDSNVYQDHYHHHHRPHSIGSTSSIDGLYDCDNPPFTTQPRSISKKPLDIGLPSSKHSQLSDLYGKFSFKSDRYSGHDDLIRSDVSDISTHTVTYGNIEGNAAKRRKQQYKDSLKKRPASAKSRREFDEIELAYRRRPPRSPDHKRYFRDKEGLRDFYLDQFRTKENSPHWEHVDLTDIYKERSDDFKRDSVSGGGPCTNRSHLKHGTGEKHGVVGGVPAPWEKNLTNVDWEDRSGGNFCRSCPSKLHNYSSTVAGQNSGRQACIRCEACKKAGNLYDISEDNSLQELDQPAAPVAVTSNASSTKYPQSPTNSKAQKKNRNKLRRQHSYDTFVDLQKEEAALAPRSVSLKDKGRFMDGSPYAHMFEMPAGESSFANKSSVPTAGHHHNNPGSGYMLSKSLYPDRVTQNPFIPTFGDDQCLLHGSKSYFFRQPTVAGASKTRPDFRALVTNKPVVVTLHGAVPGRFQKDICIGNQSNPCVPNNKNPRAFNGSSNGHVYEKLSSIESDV

In the case of `Fc1ccc(C#CCCN2CCC(Cc3ccccc3)CC2)cc1`, the concentration for half-maximal inhibition (IC50) in test [1] was greater than 100 µM; in test [2], greater than 100 µM; in test [3], 2.7 µM.
`O=[N+]([O-])c1ccc(C#CCCN2CCC(Cc3ccccc3)CC2)cc1`: the IC50 in test [1] and in test [2] was greater than 100 µM each time.
For `CC(=O)Nc1ccc(C#CCN2CCC(Cc3ccccc3)CC2)cc1`, the half-inhibitory concentration (IC50) is 56 µM in test [4], 13 µM in test [5] and greater than 100 µM in test [6].
Regarding `Clc1cccc(C#CCCN2CCC(Cc3ccccc3)CC2)c1`, the IC50 in test [1] was greater than 100 µM; in test [2], greater than 100 µM; in test [3] it was 3.8 µM.
Consider `Nc1ccc(C#CCN2CCC(Cc3ccccc3)CC2)cc1`, for which the IC50 in test [1] and in test [2] was greater than 100 µM in each case.
Regarding `Cc1ccc(C#CCCN2CCC(Cc3ccccc3)CC2)cc1`, the IC50 in test [1] is 42 µM; in test [2] it was greater than 100 µM; in test [3], 4.2 µM.
For `Nc1ccccc1C#CCCN1CCC(Cc2ccccc2)CC1`, in that order: 70 µM, greater than 100 µM and 1.1 µM.
For `COc1ccc(C#CCCN2CCC(Cc3ccccc3)CC2)cc1`, in that order: greater than 100 µM, greater than 100 µM and 2.6 µM.
For `Nc1cccc(C#CCCN2CCC(Cc3ccccc3)CC2)c1`, in that order: greater than 100 µM, greater than 100 µM and 1.1 µM.
On to `Nc1ccc(C#CCCCN2CCC(Cc3ccccc3)CC2)cc1`, for which the figures for the IC50 in test [1], in test [2] and in test [3] were 12 µM, greater than 100 µM and 0.38 µM, respectively.
For `Clc1ccccc1C#CCCN1CCC(Cc2ccccc2)CC1`, in that order: 85 µM, greater than 100 µM and 1.2 µM.
The molecule `Nc1ccc(C#CCCN2CCC(Cc3ccc(Cl)cc3)CC2)cc1` returned an IC50 in test [3] of 1.2 µM.
Take `CC(=O)Nc1ccc(C#CCCCN2CCC(Cc3ccccc3)CC2)cc1`: the values for the IC50 in test [4], in test [5] and in test [6] were greater than 100 µM, 1.4 µM and greater than 100 µM, respectively.
For `Clc1ccc(C#CCCN2CCC(Cc3ccccc3)CC2)cc1`, the IC50 in test [1] was 47 µM; in test [2], greater than 100 µM; in test [3] it was 4 µM.
In the case of `CN(C)c1ccc(C#CCCN2CCC(Cc3ccccc3)CC2)cc1`, the half-inhibitory concentration (IC50) in test [4] was greater than 100 µM; in test [5], 15 µM; in test [6], greater than 100 µM.
For `NC(=O)c1ccc(C#CCCN2CCC(Cc3ccccc3)CC2)cc1`, the concentration for half-maximal inhibition (IC50) in test [4] was greater than 100 µM; in test [5], 2 µM; in test [6], greater than 100 µM.

What is called IC50 is the midpoint of a concentration-inhibition curve. A high value points to a need for much substance.
